Measurements pooled from the literature.
Target: Testis-specific serine/threonine-protein kinase 2 (TSSK2, Homo sapiens, UniProt Q96PF2)
One construct used (Q96PF2 1-358): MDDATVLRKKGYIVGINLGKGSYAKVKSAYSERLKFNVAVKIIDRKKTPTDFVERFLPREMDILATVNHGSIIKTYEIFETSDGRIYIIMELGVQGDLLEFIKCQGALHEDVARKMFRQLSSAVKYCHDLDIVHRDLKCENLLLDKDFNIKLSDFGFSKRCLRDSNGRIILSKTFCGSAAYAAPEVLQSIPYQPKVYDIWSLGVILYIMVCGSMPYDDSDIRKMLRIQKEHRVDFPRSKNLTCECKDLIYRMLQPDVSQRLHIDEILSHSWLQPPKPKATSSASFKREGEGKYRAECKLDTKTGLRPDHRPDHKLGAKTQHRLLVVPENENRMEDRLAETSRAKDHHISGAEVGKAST

The remaining activity of `CC(C)(O)[C@H]1CC[C@H](Nc2ccc3ncc(-c4cccc(C(F)(F)F)c4)n3n2)CC1` is reported as 101% (enzyme activity; inhibitor; 1 µM).
`CCN(CC)CCNC(=O)c1c(C)[nH]c(/C=C2\C(=O)Nc3ccc(F)cc32)c1C` gave an inhibition of 0% (enzyme activity; inhibitor; 0.3 µM).
For `CCN(CC)c1ccc(C2=NNC(=O)CC2C)cc1[N+](=O)[O-]` (stereo not shown), the remaining activity was 96% (enzyme activity; inhibitor; 10 µM).
`Cc1cc(NC(=O)c2cccc3cc(-c4cccc5[nH]nc(N)c45)ccc23)ccc1F` gave an activity vs control of 99% (enzyme activity; inhibitor; 0.1 µM).
`CC(C)(C)c1nc2c(s1)c1nc(N)ncc1c1ccc(NS(=O)(=O)c3c(F)cccc3F)c(F)c12` gave a remaining activity of 95% (enzyme activity; inhibitor; radiometric; 1 µM).
The inhibition of `CNC(=O)c1cc(Oc2ccc(NC(=O)Nc3ccc(Cl)c(C(F)(F)F)c3)cc2)ccn1` is reported as -1% (enzyme activity; inhibitor; 10 µM).
`O=C1Nc2ccc(Cl)cc2C1=Cc1cc(Cl)c(O)c(Cl)c1` has a remaining signal of 94.4% (cell-free assay; 0.5 µM).
With `Cc1ccc(Nc2nccc(N(C)c3ccc4c(C)n(C)nc4c3)n2)cc1S(N)(=O)=O` the inhibition was 0% (enzyme activity; inhibitor; 0.3 µM).
With `O=C1NC(=O)c2cc(Nc3ccc(F)cc3)c(Nc3ccc(F)cc3)cc21` the remaining signal was 97.2% (cell-free assay; 0.5 µM).
`Cc1cnc(NC2CCOCC2)nc1-n1cnc(C(=O)NC(CN)c2cc(F)cc(Cl)c2)c1` (stereo not shown) has a remaining activity of 108% (enzyme activity; inhibitor; radiometric; 1 µM).
`CNc1cccc2cc(C(=O)Nc3ccc(C(=O)O)cc3)c(=O)[nH]c12` has an inhibition of 3.4% (enzyme activity; inhibitor; 10 µM).
The remaining activity of `Cc1sc(C(=O)NC2COC2)cc1-n1cc(NC(=O)Nc2c(F)cccc2Cl)cn1` is reported as 84.7% (enzyme activity; inhibitor; 10 µM).
For `COc1cc2ncnc(Nc3ccc(Oc4ccccc4)cc3C)c2cc1OC`, the inhibition was -1% (enzyme activity; inhibitor; 1 µM).
